We go through twelve compounds from ChEMBL document CHEMBL1165893, “Synthesis, anticancer and antioxidant activities of 7-methoxyisoflavanone and 2,3-diarylchromanones” (Eur J Med Chem, 2010).

A short description of series [1]: Cytotoxicity against human PBMC cells after 5 days by MTT assay. It counts as cell-based. The method in brief: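 Cells seeded at 3 × 10^5 cells/mL in 96-well plates and kept at 37 °C in humidified 5% CO2 with test compound for 5 days. PBMC came from healthy donors. Viability read by MTT; CC50 calculated. Mean ± SD of three independent experiments, Student t-test.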
In general terms: Tetrazolium dyes change colour on reduction, which living cells bring about.

The subject of series [2] is HL-60. Nature of the series: Cytotoxicity against human HL60 cells after 5 days by MTT assay. The conditions noted are these: HL-60, 120 h. It counts as functional.
In series [3] the test system is HL-60. The series is described as follows: Induction of apoptosis in human HL60 cells assessed as fragmentation of DNA after 48 hrs by electrophoresis. It counts as functional, cell-based. Put shortly:
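HL60 cells exposed to test compound alongside untreated control. After 48 h, DNA extracted, run on 0.8% agarose gel with ethidium bromide, and fragmentation pattern imaged.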

Series [4] is described as follows: Antioxidant activity assessed as free radical scavenging activity by lipid peroxidation assay. In kind it is functional. Put shortly: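 Lipid peroxidation system initiated with 400 mM FeCl3 and 200 mM L-ascorbic acid (stock levels as printed). Test compound added at several concentrations; control without compound. Incubated 37 °C, 60 min. Stopped with 0.25 N HCl / 1.5% TCA / 0.375% thiobarbituric acid, boiled 15 min, cooled, centrifuged. Absorbance read at 532 nm; percent inhibition versus control used to derive EC50.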

Series [5] has as its system HL-60. The series is described as follows: Induction of apoptosis in human HL60 cells after 48 hrs using annexin V-propidium iodide staining by FACS analysis. In kind it is functional, cell-based. The method in brief:
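HL60 cells incubated with test compound at a concentration set from its CC50. Stained with FITC-Annexin V and analysed by flow cytometry, with treated-cell fluorescence compared against control cells.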
For orientation: A flow cytometer gives signals particle by particle.

The structures appear in SMILES notation. Active and inactive are the calls of the source. The calls are words filed in the database; no cut-off is given here.

In the case of `COc1ccc2c(c1)OCC(c1ccccc1)C2=O` (centres undefined), in series [1], the CC50 (in general, the concentration giving 50% cytotoxicity) at 120 h was 521 µM. The compound further displayed a CC50 in the series on HL-60 [2] of 82.6 µM. In addition, the result in the series with HL-60 [3] was Active. For the same compound, in series [4], the half-maximal effective concentration (EC50) – broadly, the midpoint of the concentration-response curve – was 965 µM.
In the same order, the values of `COc1ccc2c(c1)OC(c1ccc([N+](=O)[O-])cc1)C(c1ccccc1)C2=O` (centres undefined) are 595 µM, 73.2 µM, “Active” and greater than 2500 µM.
Compound `CCOc1ccc2c(c1)OC(c1ccc([N+](=O)[O-])cc1)C(c1ccccc1)C2=O` (centres undefined) registered a CC50 at 120 h in series [1] of 1360 µM. The compound further came in with a CC50 in the series with HL-60 [2] of 203 µM. The result in the series on HL-60 [3] was Active. The EC50 in series [4] is greater than 2500 µM.
In the case of `O=C1O[C@H]([C@@H](O)CO)C(O)=C1O` [ASCORBIC ACID], in series [4], the EC50 came to 754 µM.
`O=c1[nH]cc(F)c(=O)[nH]1` [FLUOROURACIL] came in with a half-maximal cytotoxic concentration (CC50) in the series with HL-60 [2] of 0.07 µM.
As for `CCOc1ccc2c(c1)OC(c1ccccc1)C(c1ccccc1)C2=O` (centres undefined), the CC50 at 120 h in series [1] is greater than 2500 µM. Further, the CC50 in the series on HL-60 [2] is greater than 2500 µM. For the same compound, in the series on HL-60 [3], the outcome was Active. The EC50 in series [4] is 877 µM.
For the compound `CCOc1ccc2c(c1)OC(c1ccc(Cl)cc1)C(c1ccccc1)C2=O` (centres undefined), in series [1], the 50% cytotoxic concentration (CC50) at 120 h was greater than 2500 µM. In the series on HL-60 [2], the cytotoxic concentration (CC50) worked out at 514 µM. The result in the series on HL-60 [3] was Active. For the same compound, the concentration for a half-maximal effect (EC50) in series [4] is 578 µM.
Regarding `COc1ccc2c(c1)OC(c1cccc([N+](=O)[O-])c1)C(c1ccccc1)C2=O` (centres undefined), in series [1], the CC50 at 120 h was greater than 2500 µM. Moreover, the CC50 in the series on HL-60 [2] is greater than 2500 µM. The result in the series on HL-60 [3] was Active. Besides, the EC50 in series [4] is 130 µM.
Compound `COc1ccc2c(c1)OC(c1ccccc1)C(c1ccccc1)C2=O` (centres undefined) came in with a cytotoxic concentration (CC50) at 120 h in series [1] greater than 2500 µM. For the same compound, the 50% cytotoxic concentration (CC50) in the series on HL-60 [2] amounted to 2330 µM. Moreover, in the series with HL-60 [3], the result was Active. Also, the EC50 in series [4] amounted to 500 µM.
With `CCOc1ccc2c(c1)OC(c1cccc([N+](=O)[O-])c1)C(c1ccccc1)C2=O` (centres undefined), the half-maximal cytotoxic concentration (CC50) at 120 h in series [1] is greater than 2500 µM. Moreover, the cytotoxic concentration (CC50) with HL-60 [2] is greater than 2500 µM. Besides, in the series with HL-60 [3], the result was Active. For the same compound, in series [4], the EC50 amounted to 193 µM.
Regarding `COc1ccc2c(c1)OC(c1ccc(Cl)cc1)C(c1ccccc1)C2=O` (centres undefined), the half-maximal cytotoxic concentration (CC50) at 120 h in series [1] is greater than 2500 µM. This compound also returned a CC50 with HL-60 [2] of 2410 µM. In addition, the outcome in the series with HL-60 [3] was Active. Besides, the concentration giving a half-maximal response (EC50) in series [4] is 165 µM.
Turning to `COc1ccc2cc3[n+](cc2c1OC)CCc1cc2c(cc1-3)OCO2`, the outcome in the series on HL-60 [5] was Active.
